The record followed here is ChEMBL document CHEMBL4699593, “Identification of 2,4-Disubstituted Imidazopyridines as Hemozoin Formation Inhibitors with Fast-Killing Kinetics and In Vivo Efficacy in the Plasmodium falciparum NSG Mouse Model” (J Med Chem, 2020).

≈ marks a conversion by molar mass, not a printed value.

Sequence of Voltage-gated inwardly rectifying potassium channel KCNH2 (Q12809 whole entry): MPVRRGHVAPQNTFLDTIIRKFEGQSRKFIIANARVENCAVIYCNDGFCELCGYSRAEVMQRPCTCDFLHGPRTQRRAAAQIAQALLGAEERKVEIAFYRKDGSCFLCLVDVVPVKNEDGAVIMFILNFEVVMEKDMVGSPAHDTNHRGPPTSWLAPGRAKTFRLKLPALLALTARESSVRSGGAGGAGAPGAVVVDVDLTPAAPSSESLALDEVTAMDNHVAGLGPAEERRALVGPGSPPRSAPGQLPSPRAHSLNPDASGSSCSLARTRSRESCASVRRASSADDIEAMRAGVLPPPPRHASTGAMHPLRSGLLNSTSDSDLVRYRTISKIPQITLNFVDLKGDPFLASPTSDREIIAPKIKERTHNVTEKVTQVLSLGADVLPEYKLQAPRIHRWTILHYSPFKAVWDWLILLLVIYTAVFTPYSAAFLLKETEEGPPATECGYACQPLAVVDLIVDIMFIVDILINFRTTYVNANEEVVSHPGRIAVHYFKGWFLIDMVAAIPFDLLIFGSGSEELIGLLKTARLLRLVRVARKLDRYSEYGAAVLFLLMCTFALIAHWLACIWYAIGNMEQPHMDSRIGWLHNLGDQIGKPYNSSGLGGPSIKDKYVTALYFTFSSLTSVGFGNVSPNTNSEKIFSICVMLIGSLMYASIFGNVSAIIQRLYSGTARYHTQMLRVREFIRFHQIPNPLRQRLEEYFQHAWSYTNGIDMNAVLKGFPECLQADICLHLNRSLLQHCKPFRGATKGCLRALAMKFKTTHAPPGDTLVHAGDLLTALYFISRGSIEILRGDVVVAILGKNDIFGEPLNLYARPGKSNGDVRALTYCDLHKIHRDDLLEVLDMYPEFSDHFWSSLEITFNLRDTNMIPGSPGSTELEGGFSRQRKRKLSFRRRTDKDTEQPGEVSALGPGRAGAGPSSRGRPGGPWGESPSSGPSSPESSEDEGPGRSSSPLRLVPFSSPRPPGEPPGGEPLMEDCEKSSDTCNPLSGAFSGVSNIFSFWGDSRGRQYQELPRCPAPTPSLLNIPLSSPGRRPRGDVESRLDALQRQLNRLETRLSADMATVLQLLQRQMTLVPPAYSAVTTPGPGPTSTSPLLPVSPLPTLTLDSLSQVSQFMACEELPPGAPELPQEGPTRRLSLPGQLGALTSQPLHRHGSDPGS

In one data set the test system is Plasmodium falciparum. The experiment in a line: Antiplasmodial activity against multidrug-sensitive asexual blood stage Plasmodium falciparum NF54 strain assessed as reduction in parasite growth after 72 hrs by NBT reagent based LDH assay. Format: functional, organism-based. The conditions noted are these: NF54, 72 h.
One may read the IC50 as the concentration that gives 50% inhibition. Consider `CN1CCOC2(CCN(c3nccc4[nH]c(-c5cc(F)cc(F)c5)nc34)CC2)C1`, for which the IC50 came to 180 nM.

Turning to `CN1CCN(C2CCN(c3nccc4[nH]c(-c5cccc(S(C)(=O)=O)c5)nc34)CC2)CC1`, the 50% inhibitory concentration (IC50) was found to be 450 nM.

For `Fc1ccc(-c2nc3c(N4CCCNCC4)nccc3[nH]2)cc1F`, the IC50 was determined as 210 nM.

Consider `Cc1cc2[nH]c(-c3cc(F)cc(F)c3)nc2c(N2CCC(CN3CCN(C)CC3)CC2)n1`, for which the IC50 came to 12 nM.

Take `CN1CCN(CC2CCN(c3cccc4[nH]c(-c5cc(F)cc(F)c5)nc34)CC2)CC1`: the half-inhibitory concentration (IC50) stood at 830 nM.

Regarding `CN1CCN(CC2CCN(c3nccc4[nH]c(-c5ccc(F)c(F)c5)nc34)CC2)CC1`, the IC50 is less than 20 nM.

For the compound `Fc1ccc(-c2nc3c(N4CCNCC4)nccc3[nH]2)cc1F`, the IC50 worked out at 170 nM.

For `CN1CCN(CC2CCN(c3nccc4[nH]c(-c5ccc(F)c(Cl)c5)nc34)CC2)CC1`, the IC50 was less than 12 nM.

For the compound `Fc1ccc(-c2nc3c(N4CCN5CCC4CC5)nccc3[nH]2)cc1F`, the IC50 was 79 nM.

As for `Fc1cc(F)cc(-c2nc3c(N4CCC(CN5CCNCC5)CC4)nccc3[nH]2)c1`, the IC50 came to 38 nM.

The next data set relates to Plasmodium falciparum. The experiment in a line: Antiplasmodial activity against multidrug-resistant asexual blood stage Plasmodium falciparum K1 strain assessed as reduction in parasite growth after 72 hrs by NBT reagent based LDH assay. Format: functional, organism-based. The conditions noted are these: K1, 72 h. In short, it runs like this:
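Asexual blood-stage K1 (multidrug-resistant) parasites were read out by the parasite lactate dehydrogenase (pLDH) assay. […] Most individual values varied less than 2× (maximum 3×).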
On to `CN1CCOC2(CCN(c3nccc4[nH]c(-c5cc(F)cc(F)c5)nc34)CC2)C1`, for which the IC50 was 320 nM.

For the compound `CN1CCN(C2CCN(c3nccc4[nH]c(-c5cccc(S(C)(=O)=O)c5)nc34)CC2)CC1`, the IC50 was found to be 1500 nM.

As for `Fc1ccc(-c2nc3c(N4CCCNCC4)nccc3[nH]2)cc1F`, the 50% inhibitory concentration (IC50) was 1000 nM.

Regarding `Cc1cc2[nH]c(-c3cc(F)cc(F)c3)nc2c(N2CCC(CN3CCN(C)CC3)CC2)n1`, the IC50 came to 21 nM.

Take `CN1CCN(CC2CCN(c3cccc4[nH]c(-c5cc(F)cc(F)c5)nc34)CC2)CC1`: the IC50 stood at 1500 nM.

As for `CN1CCN(CC2CCN(c3nccc4[nH]c(-c5ccc(F)c(F)c5)nc34)CC2)CC1`, the IC50 worked out at 27 nM.

As to `Fc1ccc(-c2nc3c(N4CCNCC4)nccc3[nH]2)cc1F`, the IC50 is 970 nM.

Regarding `CN1CCN(CC2CCN(c3nccc4[nH]c(-c5ccc(F)c(Cl)c5)nc34)CC2)CC1`, the IC50 stood at 25 nM.

As for `Fc1ccc(-c2nc3c(N4CCN5CCC4CC5)nccc3[nH]2)cc1F`, the IC50 is 430 nM.

As to `Fc1cc(F)cc(-c2nc3c(N4CCC(CN5CCNCC5)CC4)nccc3[nH]2)c1`, the 50% inhibitory concentration (IC50) is 240 nM.

System in the next data set: not listed separately
The experiment in a line: Aqueous solubility of compound in phosphate buffer saline at pH 6.5 incubated for 20 hrs under shaking condition by shake-flask method based HPLC-DAD analysis. Format: physicochemical. The conditions noted are these: phosphate buffered saline. Put shortly:
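Equilibrium aqueous solubility was measured at pH 6.5 using a miniaturized shake-flask method.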
A word on the thermodynamic solubility: it is solubility found after equilibrating the solid with the medium. `CN1CCOC2(CCN(c3nccc4[nH]c(-c5cc(F)cc(F)c5)nc34)CC2)C1` showed a solubility (thermodynamic) at 20 h of 175 µM (≈ 69.9 µg/mL).

`CN1CCN(C2CCN(c3nccc4[nH]c(-c5cccc(S(C)(=O)=O)c5)nc34)CC2)CC1` returned a solubility (thermodynamic) at 20 h of 190 µM (≈ 86.4 µg/mL).

Turning to `Fc1ccc(-c2nc3c(N4CCCNCC4)nccc3[nH]2)cc1F`, the thermodynamic solubility at 20 h came out at 165 µM (≈ 54.3 µg/mL). The solubility thermodynamic at 20 h values of the last two compounds are within 1.5-fold of each other.

On to `Cc1cc2[nH]c(-c3cc(F)cc(F)c3)nc2c(N2CCC(CN3CCN(C)CC3)CC2)n1`, for which the thermodynamic solubility at 20 h is 200 µM (≈ 88.1 µg/mL). The solubility thermodynamic at 20 h values of the last two compounds are within 1.5-fold of each other.

For `CN1CCN(CC2CCN(c3cccc4[nH]c(-c5cc(F)cc(F)c5)nc34)CC2)CC1`, the thermodynamic solubility at 20 h is 200 µM (≈ 85.1 µg/mL).

On to `CN1CCN(CC2CCN(c3nccc4[nH]c(-c5ccc(F)c(F)c5)nc34)CC2)CC1`, for which the thermodynamic solubility at 20 h stood at 195 µM (≈ 83.2 µg/mL). The solubility thermodynamic at 20 h values of the last two compounds are within 1.5-fold of each other.

Turning to `Fc1ccc(-c2nc3c(N4CCNCC4)nccc3[nH]2)cc1F`, the solubility (thermodynamic) at 20 h turned out to be 150 µM (≈ 47.3 µg/mL).

In the case of `CN1CCN(CC2CCN(c3nccc4[nH]c(-c5ccc(F)c(Cl)c5)nc34)CC2)CC1`, the thermodynamic solubility at 20 h was found to be 155 µM (≈ 68.7 µg/mL).

As to `Fc1ccc(-c2nc3c(N4CCN5CCC4CC5)nccc3[nH]2)cc1F`, the thermodynamic solubility at 20 h was 200 µM (≈ 71.1 µg/mL).

On to `Fc1cc(F)cc(-c2nc3c(N4CCC(CN5CCNCC5)CC4)nccc3[nH]2)c1`, for which the thermodynamic solubility at 20 h was 190 µM (≈ 78.4 µg/mL).

The next data set relates to CHO. The experiment in a line: Cytotoxicity against CHO cells assessed as reduction in cell viability by MTT assay. Format: cell-based, Cricetulus griseus. The conditions noted are these: chinese hamster. Put shortly:
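Cytotoxicity was measured in Chinese hamster ovary (CHO) cells and reported as CC50. The selectivity index is CC50 divided by NF54 IC50.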
In general terms: Formazan colour is commonly taken as a measure of viable cells.
In general, CC50 refers to the concentration giving 50% cytotoxicity. For `CN1CCOC2(CCN(c3nccc4[nH]c(-c5cc(F)cc(F)c5)nc34)CC2)C1`, the CC50 is 32000 nM.

Take `CN1CCN(C2CCN(c3nccc4[nH]c(-c5cccc(S(C)(=O)=O)c5)nc34)CC2)CC1`: the CC50 was greater than 50000 nM.

As for `Fc1ccc(-c2nc3c(N4CCCNCC4)nccc3[nH]2)cc1F`, the CC50 is 7200 nM.

In the case of `Cc1cc2[nH]c(-c3cc(F)cc(F)c3)nc2c(N2CCC(CN3CCN(C)CC3)CC2)n1`, the CC50 was found to be 1900 nM.

For `CN1CCN(CC2CCN(c3cccc4[nH]c(-c5cc(F)cc(F)c5)nc34)CC2)CC1`, the CC50 amounted to 22000 nM.

On to `CN1CCN(CC2CCN(c3nccc4[nH]c(-c5ccc(F)c(F)c5)nc34)CC2)CC1`, for which the CC50 stood at 7400 nM.

For `Fc1ccc(-c2nc3c(N4CCNCC4)nccc3[nH]2)cc1F`, the CC50 was found to be 8100 nM.

As for `CN1CCN(CC2CCN(c3nccc4[nH]c(-c5ccc(F)c(Cl)c5)nc34)CC2)CC1`, the CC50 worked out at 850 nM.

On to `Fc1ccc(-c2nc3c(N4CCN5CCC4CC5)nccc3[nH]2)cc1F`, for which the CC50 worked out at 28000 nM.

Consider `Fc1cc(F)cc(-c2nc3c(N4CCC(CN5CCNCC5)CC4)nccc3[nH]2)c1`, for which the CC50 came out at 20000 nM.

The next data set addresses Voltage-gated inwardly rectifying potassium channel KCNH2 (Homo sapiens, UniProt Q12809). The experiment in a line: Inhibition of human ERG by patch clamp method.
Conditions: not given
A general note: The patch-clamp technique gives a direct electrical read-out from membranes.
On to `CN1CCOC2(CCN(c3nccc4[nH]c(-c5cc(F)cc(F)c5)cc34)CC2)C1`, for which the IC50 was no more than 3000 nM.

As to `CN1CCCN(c2nccc3[nH]c(-c4cc(F)cc(F)c4)nc23)CC1`, the IC50 came to 400 nM.

`CN1CCN(C2CCN(c3nccc4[nH]c(-c5cc(F)cc(F)c5)cc34)CC2)CC1` showed an IC50 of 4000 nM.

Regarding `Cc1cc2[nH]c(-c3cc(F)cc(F)c3)nc2c(N2CCC(CN3CCN(C)CC3)CC2)n1`, the concentration for half-maximal inhibition (IC50) is greater than 30000 nM.

In the case of `CN1CCN(CC2CCN(c3cccc4[nH]c(-c5cc(F)cc(F)c5)nc34)CC2)CC1`, the IC50 is greater than 30000 nM.

For the compound `Fc1ccc(-c2nc3c(N4CCNCC4)nccc3[nH]2)cc1F`, 3400 nM corresponded to half-maximal inhibition (IC50).

System in a further data set: not listed separately
The experiment in a line: Selectivity index, ratio of CC50 for cytotoxicity against CHO cells assessed as reduction in cell viability to IC50 for antiplasmodial activity against multidrug-sensitive Plasmodium falciparum NF54 assessed as reduction in parasite growth. To be noted: hamster, read-out: Ratio CC50/IC50. Format: toxicity, cell-based.
In the case of `Cc1cc2[nH]c(-c3cc(F)cc(F)c3)nc2c(N2CCC(CN3CCN(C)CC3)CC2)n1`, the selectivity ratio was 160.

With `CN1CCN(CC2CCN(c3nccc4[nH]c(-c5ccc(F)c(F)c5)nc34)CC2)CC1`, the selectivity ratio amounted to 370.

The next data set deals with Hemozoin. The experiment in a line: Inhibition of beta-hematin formation assessed as reduction in hemozoin formation incubated for 5 hrs by NP40 detergent-mediated assay.
Conditions: not given
Put shortly: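 Synthetic hemozoin (β-hematin) formation is driven by the detergent Nonidet P-40. Pyridine is then added to detect unreacted hematin. IC50 is derived from this read-out.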
As for `Cc1cc2[nH]c(-c3cc(F)cc(F)c3)nc2c(N2CCC(CN3CCN(C)CC3)CC2)n1`, the IC50 was 15000 nM.
